The source made the active and inactive calls. No cut-off for these calls is given here.
What was measured:
Adrenergic receptor beta [1] = biological target: T1, Adrenergic receptor beta (Homo sapiens, UniProt P08588+P07550+P13945); experiment: In Vitro inhibition of the beta adrenergic receptor in guinea pig atria; assay type: tissue-based, Cavia porcellus; details: target entry is the homologue from another species
Adrenergic receptor beta [2] = biological target: T1, Adrenergic receptor beta; experiment: In vitro blocking of beta adrenergic receptor in guinea pig trachea; assay type: tissue-based, Cavia porcellus; details: target entry is the homologue from another species
[3] = Selectivity determined by expression 10[pA2(atria) - pA2 (trachea)] in guinea pig; assay type: functional, Cavia porcellus
[4] = t1/2 in canine liver; assay type: ADME, Canis lupus familiaris; details: dog
[5] = T1/2 in canine blood; assay type: ADME, […], Canis lupus familiaris; details: dog
In short: (§1)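 1 mL of solution containing 50 µg of compound was added to 1 mL of dog or human whole blood, or to 1 mL of 33% (w/v) canine liver homogenate. They were assayed by HPLC on a phenyl column with 60% acetonitrile/40% 0.05 M sodium phosphate (pH 6.6) and UV detection. Half-life was read graphically from concentration versus time.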

[6] = Stability at pH 7.4 and 37 degree Celsius (after 18 h); assay type: physicochemical; details: buffer
In short: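 Chemical stability was tested in pH 7.4 buffer at 37 °C. The percentage of parent compound remaining after 18 h of incubation was recorded.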

Canis familiaris [7] = species on record: Canis familiaris; experiment: Time taken for 80% recovery at a dose of 25 microg (3-h infusion period); assay type: functional, organism-based; details: Canis lupus familiaris
[8] = Time in which 1/2 of the initial amount disappeared in human blood.; assay type: ADME, organism-based; in short: as §1
Canis familiaris [9] = species on record: Canis familiaris; experiment: Time taken for 80% recovery at a dose of 7 microg (3-h infusion period); assay type: functional, organism-based; details: Canis lupus familiaris
In short: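 After the infusion ended, the time to 80% recovery of the blockade was recorded as duration of action. The listed dose is the average amount infused per minute over the 3-h period, in µg/(kg min).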

Canis familiaris [10] = species on record: Canis familiaris; experiment: Percent inhibition of isoproterenol induced tachycardia at a dose of 7 microg (3-h infusion period); assay type: functional, Canis lupus familiaris
Canis familiaris [11] = species on record: Canis familiaris; experiment: Time taken for 80% recovery at a dose of 18 microg (3-h infusion period); assay type: functional, organism-based; details: Canis lupus familiaris
Canis familiaris [12] = species on record: Canis familiaris; experiment: Time taken for 80% recovery at a dose of 121 microg (3-h infusion period) / 88 kg min (40-min infusion model); assay type: functional, organism-based; details: Canis lupus familiaris

SMILES | pA2 (Adrenergic receptor beta [1]) | pA2 (Adrenergic receptor beta [2]) | Selectivity [3] | further results
CC(C)(C)NCC(O)COC(=O)CCCc1ccccc1 (configuration not stated) | 5.3 |  |  | 
CC(=O)NCC(C)NCC(O)COC(=O)c1ccccc1F (configuration not stated) | < 6.3 |  |  | 
COc1ccc(CCNCC(O)COC(=O)c2ccc(C)cc2)cc1OC (configuration not stated) | 6.6 | 6 | 4 | 
CC(C)(C)NCC(O)COC(=O)C1c2ccccc2-c2ccccc21 (configuration not stated) | < 6 |  |  | 
CN(C)S(=O)(=O)NCC(C)(C)NCC(O)COC(=O)c1ccccc1F (configuration not stated) | 7.4 | 7.5 | 1 | 
CC(C)NCC(O)COC(=O)c1ccc(OCc2ccccc2)cc1 (configuration not stated) | < 6 |  |  | 
CCC(C)(C)NCC(O)COC(=O)c1ccccc1F (configuration not stated) | 6.7 | 7.7 | -5 | half-life [4]: 0.2 h; half-life [5]: 0.1 h
CC(C)(C)NCC(O)COC(=O)c1ccc(OCc2ccccc2)cc1 (configuration not stated) | 6.2 |  |  | 
CNCC(O)COC(=O)c1ccc2c(c1)OCO2 (configuration not stated) | 5.3 |  |  | 
COc1ccccc1COC(=O)C(O)CNCCc1ccc(OC)c(OC)c1 (configuration not stated) |  | 5 |  | pA2 (Adrenergic receptor beta [1]; Cavia porcellus): inactive
C=CCOc1ccccc1C(=O)OCC(O)CNC(C)C (configuration not stated) | 6.4 | 6.2 | -2 | 
COc1ccc(CCNCC(O)COC(=O)c2ccccc2Cl)cc1OC (configuration not stated) | 7.8 | 7.5 | 2 | remaining at 18 h [6]: 59%
CC(C)NCC(O)COC(=O)c1ccc(O)cc1 (configuration not stated) | 6.8 | 7.2 | -2.5 | Recovery time (Canis familiaris [7]): > 45 min
CC(C)(C)NCC(O)COC(=O)C(c1ccccc1)c1ccccc1 (configuration not stated) | < 5.5 |  |  | half-life [8]: 2 h; half-life [5]: > 3 h
CCCOc1cccc(C(=O)OCC(O)CNC(C)C)c1 (configuration not stated) | 6.6 |  |  | 
CC(C)(C)NCC(O)COC(=O)c1ccc([N+](=O)[O-])cc1 (configuration not stated) | 6.1 |  |  | half-life [4]: > 3 h; half-life [8]: 0.0917 h; half-life [5]: > 3 h
Cc1ccc(C(=O)OCC(O)CNC(C)C)cc1 (configuration not stated) | 6.8 | 6.8 | 1 | half-life [4]: 0.173 h; half-life [8]: 0.1 h; half-life [5]: 1.12 h
COc1ccc(CCNCC(O)COC(=O)c2ccc(CO)cc2)cc1OC (configuration not stated) | < 5.5 |  |  | 
CC(C)(C)NCC(O)COC(=O)c1ccccc1Cl (configuration not stated) |  |  |  | half-life [4]: 1.2 h; half-life [8]: 0.1 h; half-life [5]: 0.517 h; remaining at 18 h [6]: 98%; Recovery time (Canis familiaris [11]): > 35 min
CC(C)(C)NCC(O)COC(=O)c1cccc([N+](=O)[O-])c1 (configuration not stated) | 6.8 |  |  | half-life [4]: > 3 h; half-life [5]: 1.23 h
COc1ccc(CCNCC(O)COC(=O)c2ccccc2)cc1OC (configuration not stated) | 7 | 6.3 | 5 | Recovery time (Canis familiaris [12]): 29 min

More lines, main results first:

pA2 (Adrenergic receptor beta [1]) | pA2 (Adrenergic receptor beta [2]) | SMILES | Selectivity [3] | further results
6.7 | 7.2 | CC(C)(C)NCC(O)COC(=O)c1cccc(N)c1 (configuration not stated) | -3.5 | 
< 6 |  | O=C(Cc1ccccc1)NCCNCC(O)COC(=O)c1ccccc1F (configuration not stated) |  | 
7.7 | 7.7 | COCCOC(=O)NCC(C)(C)NCC(O)COC(=O)c1ccccc1F (configuration not stated) | 1 | 
6.1 | 6.4 | CC(=O)Nc1cccc(C(=O)OCC(O)CNC(C)C)c1 (configuration not stated) | -2 | 
7.8 | 8.4 | Cc1cc(N)ccc1C(=O)OCC(O)CNC(C)(C)C (configuration not stated) | -4 | 
6.1 |  | CC(C)C(=O)NCCNCC(O)COC(=O)c1ccccc1F (configuration not stated) |  | 
7 | 7 | CC(C)(C)NCC(O)COC(=O)c1ccc(N)cc1 (configuration not stated) | 1 | 
6.6 | 7 | CC(C)NCC(O)COC(=O)c1cccc2ccccc12 (configuration not stated) | -2.5 | 
7.4 | 7.6 | CC(C)(C)NCC(O)COC(=O)c1cccc(O)c1 (configuration not stated) | -2 | Recovery time (Canis familiaris [9]): 25 min; half-life [4]: 1.03 h; Inhibition (Canis familiaris [10]): 56%; half-life [5]: 1.98 h
6.6 | 7.3 | Cc1cc([N+](=O)[O-])ccc1C(=O)OCC(O)CNC(C)(C)C (configuration not stated) | -5 | 
